Data reported in ChEMBL document CHEMBL3856214, “Lanostane Triterpenes Isolated from Antrodia heteromorpha and Their Inhibitory Effects on RANKL-Induced Osteoclastogenesis” (J Nat Prod, 2016).

Experiments:
[1] = tested on: BMDM; experiment: Inhibition of RANKL-induced C57BL/6 mouse BMDM differentiation into osteoclasts after 4 days in presence of M-CSF by TRAP staining-based light microscopy; format: functional
Method in brief: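 BMMs (6–8-week-old female C57BL/6 mouse femur/tibia marrow, 3 days with M-CSF 50 ng/mL) seeded at 4 × 10^4/well. Cultured 4 days with M-CSF (50 ng/mL), RANKL (100 ng/mL) and vehicle or compound. Fixed in 10% formalin for 5 min, then TRAP-stained by kit to show TRAP-positive multinucleated osteoclasts.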

[2] = species on record: Mus musculus; experiment: Cytotoxicity against C57BL/6 mouse BMDM assessed as decrease in cell viability at IC50 after 4 days in presence of RANKL/M-CSF by XTT assay; format: toxicity; details: 96 h
[3] = tested on: BMDM; experiment: (§1) Inhibition of RANKL-induced C57BL/6 mouse BMDM differentiation into osteoclasts after 4 days in presence of M-CSF by TRAP assay; format: functional
Method in brief: (§2)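 Bone marrow cells from femurs and tibiae of 6–8-week-old female C57BL/6 mice; after red-cell lysis, 3 days in α-MEM/10% FBS with penicillin-streptomycin and M-CSF (50 ng/mL); adherent cells kept as BMMs. BMMs (4 × 10^4/well) given M-CSF (50 ng/mL) plus RANKL (100 ng/mL) with vehicle or compound, 4 days. TRAP activity of culture supernatant with chromogenic substrate, OD 540 nm.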

[4] = as §1; format: functional; details: C57BL/6, BMDM, 96 h; method in brief: as §2

Row | IC50 [4] [µM] | Structure (SMILES) | inhibition [1] | Activity [2] | inhibition [3]
1 | 4.5 | CC1=C(C)[C@@]2(C[C@](C)(O)[C@H]3C[C@H](O)[C@@]4(C)C5=CC[C@H]6C(C)(C)[C@@H](O)C(=O)C[C@]6(C)C5=C[C@@H](O2)[C@]34C)OC1=O | Dose-dependent effect | Non-Toxic | Dose-dependent effect
2 | 7.4 | CC1=C(C)[C@@]2(C[C@](C)(O)[C@H]3C[C@H](O)[C@@]4(C)C5=CC[C@H]6C(C)(C)C(=O)[C@H](O)C[C@]6(C)C5=C[C@@H](O2)[C@]34C)OC1=O | Dose-dependent effect | Non-Toxic | Dose-dependent effect

Row | Structure (SMILES) | IC50 [4] [µM] | inhibition [1] | Activity [2] | inhibition [3]
3 | C=C(CC[C@@H](C(=O)O)[C@H]1[C@H](O)C[C@@]2(C)C3=CC[C@H]4C(C)(C)C(=O)CC[C@]4(C)C3=CC[C@]12C)C(C)C [POLYPORENIC ACID B] | 4.9 | Dose-dependent effect | Non-Toxic | Dose-dependent effect
